Measurements: ChEMBL document CHEMBL3392971, “Design and synthesis of protein kinase C epsilon selective diacylglycerol lactones (DAG-lactones)” (Eur J Med Chem, 2015)

Legend:
[1] = biological target: T1, Protein kinase C alpha type (Homo sapiens, UniProt P17252); experiment: Displacement of [20-3H] phorbol 12, 13-dibutylate from recombinant PKCalpha (unknown origin) in presence of nuclear membrane mimetic lipid mixture; type: cell membranes
[2] = biological target: T2, Protein kinase C epsilon type (Homo sapiens, UniProt Q02156); experiment: Displacement of [20-3H] phorbol 12, 13-dibutylate from recombinant PKCepsilon (unknown origin) in presence of nuclear membrane mimetic lipid mixture; type: cell membranes
T2 sequence (Q02156 whole entry): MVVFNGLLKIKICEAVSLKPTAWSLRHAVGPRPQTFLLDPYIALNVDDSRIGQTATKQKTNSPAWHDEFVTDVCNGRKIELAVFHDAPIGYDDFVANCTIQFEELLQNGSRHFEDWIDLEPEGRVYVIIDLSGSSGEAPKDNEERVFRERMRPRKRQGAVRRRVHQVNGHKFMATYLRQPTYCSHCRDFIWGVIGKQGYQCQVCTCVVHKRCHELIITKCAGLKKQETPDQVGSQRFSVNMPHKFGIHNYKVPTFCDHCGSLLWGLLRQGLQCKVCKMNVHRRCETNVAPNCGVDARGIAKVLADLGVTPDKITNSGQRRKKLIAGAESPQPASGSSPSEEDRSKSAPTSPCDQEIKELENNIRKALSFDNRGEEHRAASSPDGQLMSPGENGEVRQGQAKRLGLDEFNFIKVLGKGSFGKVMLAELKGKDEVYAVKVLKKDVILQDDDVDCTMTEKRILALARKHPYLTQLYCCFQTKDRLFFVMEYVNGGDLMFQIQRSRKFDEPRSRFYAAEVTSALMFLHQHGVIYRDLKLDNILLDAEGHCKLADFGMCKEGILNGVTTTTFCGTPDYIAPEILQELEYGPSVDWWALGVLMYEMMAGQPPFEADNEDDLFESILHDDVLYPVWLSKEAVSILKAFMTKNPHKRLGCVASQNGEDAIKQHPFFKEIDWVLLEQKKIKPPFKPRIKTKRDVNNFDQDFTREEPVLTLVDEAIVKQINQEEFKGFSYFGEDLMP

[3] = organism: Homo sapiens; experiment: Selectivity index, ratio of Ki for recombinant PKCalpha (unknown origin) in presence of nuclear membrane mimetic lipid mixture to Ki for recombinant PKCepsilon (unknown origin) in presence of nuclear membrane mimetic lipid mixture; type: cell membranes
Summary of the method: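 Ki values for recombinant PKC-alpha and PKC-epsilon were each measured by competition with [20-3H]PDBu in the nuclear-membrane-mimetic lipid mix (POPC/POPE/POPS/POPI/cholesterol 61:21:4:7:6). The ratio is PKC-alpha Ki divided by PKC-epsilon Ki.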

[4] = biological target: T1, Protein kinase C alpha type; experiment: Displacement of [20-3H] phorbol 12, 13-dibutylate from recombinant PKCalpha (unknown origin) in presence of 100 ug/ml 100% phosphatidylserine
[5] = biological target: T2, Protein kinase C epsilon type; experiment: Displacement of [20-3H] phorbol 12, 13-dibutylate from recombinant PKCepsilon (unknown origin) in presence of 100 ug/ml 100% phosphatidylserine
[6] = organism: Homo sapiens; experiment: Selectivity index, ratio of Ki for recombinant PKCalpha (unknown origin) in presence of 100 ug/ml 100% phosphatidylserine to Ki for recombinant PKCepsilon (unknown origin) in presence of 100 ug/ml 100% phosphatidylserine
[7] = Lipophilicity, log P of the compound; type: physicochemical; settings: octanol/water

Which results are given for `CCCCCC=CCC=CCCCCCCCC(=O)OCC1(CO)C/C(=C/CC(C)C)C(=O)O1` (configuration not stated)?
Ki [1]: 26.2 nM; Ki [2]: 19.5 nM; Ratio Ki [3]: 1.3; Ki [4]: 7.05 nM; Ki [5]: 12.2 nM; Ratio Ki [6]: 0.6; logP ([7]; read-out: logP): 8.29

Which Ki [1] does the source give for `CCCCCC=CCC=CCCCCCCCC(=O)OCC1(CO)C/C(=C\CC(C)C)C(=O)O1` (configuration not stated) here?
The Ki was 24.7 nM.

What about the Ki [2] of the same molecule?
The Ki was 13.1 nM.

What about the Ratio Ki [3] of the same molecule?
The Ratio Ki was 1.9.

What about the Ki [4] of the same molecule?
The Ki was 4.33 nM.

What about the Ki [5] of the same molecule?
The Ki was 2.14 nM.

And the Ratio Ki [6]?
Its Ratio Ki is 2.

What about the logP ([7]; read-out: logP) of the same molecule?
Its logP is 8.29.

For `CCCCCCCCCCCCCCCCCC(=O)OCC1(CO)C/C(=C/CC(C)C)C(=O)O1` (configuration not stated), which Ki [1] is on record?
The Ki was 106 nM.

What about the Ki [2] of the same molecule?
Its Ki is 34 nM.

What about the Ratio Ki [3] of the same molecule?
Its Ratio Ki is 3.1.

And the Ki [4]?
Its Ki is 43.9 nM.

And the Ki [5]?
Its Ki is 19.3 nM.

What about the Ratio Ki [6] of the same molecule?
Its Ratio Ki is 2.3.

What about the logP ([7]; read-out: logP) of the same molecule?
Its logP is 8.72.

For `CCCCCCC#CC#CCCCCCCCC(=O)OCC1(CO)C/C(=C\CC(C)C)C(=O)O1` (configuration not stated), which Ki [1] is on record?
Its Ki is 60.8 nM.

What about the Ki [2] of the same molecule?
The Ki was 12.8 nM.

And the Ratio Ki [3]?
The Ratio Ki was 4.8.

And the Ki [4]?
Its Ki is 8.31 nM.

What about the Ki [5] of the same molecule?
The Ki was 5.24 nM.

What about the Ratio Ki [6] of the same molecule?
Its Ratio Ki is 1.6.

What about the logP ([7]; read-out: logP) of the same molecule?
Its logP is 7.82.

For `CCCCCCCCC#CCCCCCCCC(=O)OCC1(CO)C/C(=C/CC(C)C)C(=O)O1` (configuration not stated), which Ki [1] is on record?
The Ki was 38.7 nM.

What about the Ki [2] of the same molecule?
The Ki was 34.6 nM.

And the Ratio Ki [3]?
Its Ratio Ki is 1.1.

What about the Ki [4] of the same molecule?
The Ki was 12.6 nM.

And the Ki [5]?
The Ki was 7.12 nM.

What about the Ratio Ki [6] of the same molecule?
The Ratio Ki was 1.8.

What about the logP ([7]; read-out: logP) of the same molecule?
Its logP is 8.01.

Which Ki [1] does the source give for `CC(C)C/C=C1\CC(CO)(COC(=O)CC(CC(C)C)CC(C)C)OC1=O` (configuration not stated) here?
Its Ki is 15.4 nM.

And the Ki [2]?
The Ki was 3 nM.

And the Ratio Ki [3]?
Its Ratio Ki is 5.1.

What about the Ki [4] of the same molecule?
The Ki was 2.78 nM.

And the Ki [5]?
Its Ki is 1.21 nM.

What about the Ratio Ki [6] of the same molecule?
The Ratio Ki was 2.3.

And the logP ([7]; read-out: logP)?
Its logP is 5.06.

With `CCCCCCCCCCCCCCCCCC(=O)OCC1(CO)C/C(=C\CC(C)C)C(=O)O1` (configuration not stated) as the molecule, how does the Ki [1] read?
Its Ki is 99 nM.

What about the Ki [2] of the same molecule?
Its Ki is 47 nM.

What about the Ratio Ki [3] of the same molecule?
The Ratio Ki was 2.1.

What about the Ki [4] of the same molecule?
The Ki was 30.8 nM.

What about the Ki [5] of the same molecule?
Its Ki is 11.4 nM.

And the Ratio Ki [6]?
Its Ratio Ki is 2.7.

And the logP ([7]; read-out: logP)?
Its logP is 8.72.

For `CC(C)C/C=C1/CC(CO)(COC(=O)CC(CC(C)C)CC(C)C)OC1=O` (configuration not stated), which Ki [1] is on record?
Its Ki is 57 nM.

And the Ki [2]?
Its Ki is 15.6 nM.

What about the Ratio Ki [3] of the same molecule?
Its Ratio Ki is 3.6.

And the Ki [4]?
The Ki was 4.74 nM.

What about the Ki [5] of the same molecule?
The Ki was 2.37 nM.

What about the Ratio Ki [6] of the same molecule?
Its Ratio Ki is 2.

What about the logP ([7]; read-out: logP) of the same molecule?
The logP was 5.06.

With `CCCCCCCCC#CCCCCCCCC(=O)OCC1(CO)C/C(=C\CC(C)C)C(=O)O1` (configuration not stated) as the molecule, how does the Ki [1] read?
Its Ki is 43.8 nM.

And the Ki [2]?
Its Ki is 9.1 nM.

What about the Ratio Ki [3] of the same molecule?
The Ratio Ki was 4.8.

And the Ki [4]?
The Ki was 8.7 nM.

What about the Ki [5] of the same molecule?
Its Ki is 4.79 nM.

What about the Ratio Ki [6] of the same molecule?
The Ratio Ki was 1.8.

What about the logP ([7]; read-out: logP) of the same molecule?
Its logP is 8.01.

What does the source list for `CCCCC/C=C\C/C=C\CCCCCCC/C=C1/CC(CO)(COC(=O)C(C)(C)C)OC1=O` (configuration not stated)?
Ki [1]: 31.1 nM; Ki [2]: 9.6 nM; Ratio Ki [3]: 3.2; Ki [4]: 7.2 nM; Ki [5]: 5.06 nM; Ratio Ki [6]: 1.4; logP ([7]; read-out: logP): 8.25

With `CCCCCC1OC1CC1OC1CCCCCCCC(=O)OCC1(CO)C/C(=C/CC(C)C)C(=O)O1` (configuration not stated) as the molecule, how does the Ki [1] read?
Its Ki is 103 nM.

And the Ki [2]?
Its Ki is 63 nM.

What about the Ratio Ki [3] of the same molecule?
The Ratio Ki was 1.6.

And the Ki [4]?
The Ki was 16.5 nM.

And the Ki [5]?
The Ki was 16.3 nM.

And the Ratio Ki [6]?
The Ratio Ki was 1.

And the logP ([7]; read-out: logP)?
The logP was 5.69.

Which Ki [1] does the source give for `CCCCCC1OC1CC1OC1CCCCCCCC(=O)OCC1(CO)C/C(=C\CC(C)C)C(=O)O1` (configuration not stated) here?
Its Ki is 116 nM.

What about the Ki [2] of the same molecule?
The Ki was 16.9 nM.

What about the Ratio Ki [3] of the same molecule?
The Ratio Ki was 6.9.

What about the Ki [4] of the same molecule?
The Ki was 13.2 nM.

And the Ki [5]?
The Ki was 7.46 nM.

What about the Ratio Ki [6] of the same molecule?
The Ratio Ki was 1.8.

And the logP ([7]; read-out: logP)?
Its logP is 5.69.

For `CCCCCCC#CC#CCCCCCCCC(=O)OCC1(CO)C/C(=C/CC(C)C)C(=O)O1` (configuration not stated), which Ki [1] is on record?
Its Ki is 44.8 nM.

And the Ki [2]?
Its Ki is 40.3 nM.

And the Ratio Ki [3]?
Its Ratio Ki is 1.1.

What about the Ki [4] of the same molecule?
Its Ki is 9.8 nM.

And the Ki [5]?
Its Ki is 13.4 nM.

What about the Ratio Ki [6] of the same molecule?
The Ratio Ki was 0.7.

What about the logP ([7]; read-out: logP) of the same molecule?
The logP was 7.82.

Which Ki [1] does the source give for `CCCCCC1CC1CC1CC1CCCCCCC/C=C1/CC(CO)(COC(=O)C(C)(C)C)OC1=O` (configuration not stated) here?
Its Ki is 73 nM.

And the Ki [2]?
Its Ki is 58.8 nM.

What about the Ratio Ki [3] of the same molecule?
The Ratio Ki was 1.2.

What about the Ki [4] of the same molecule?
Its Ki is 33.1 nM.

What about the Ki [5] of the same molecule?
The Ki was 15.2 nM.

What about the Ratio Ki [6] of the same molecule?
Its Ratio Ki is 2.2.

What about the logP [7] of the same molecule?
The logP was 9.15.

What does the source list for `CCCCCC1CC1CC1CC1CCCCCCC/C=C1\CC(CO)(COC(=O)C(C)(C)C)OC1=O` (configuration not stated)?
Ki [1]: 110 nM; Ki [2]: 41 nM; Ratio Ki [3]: 2.7; Ki [4]: 26.7 nM; Ki [5]: 8.3 nM; Ratio Ki [6]: 3.2; logP [7]: 9.15

Which Ki [1] does the source give for `CCCCC/C=C\C/C=C\CCCCCCC/C=C1\CC(CO)(COC(=O)C(C)(C)C)OC1=O` (configuration not stated) here?
Its Ki is 25.7 nM.

And the Ki [2]?
The Ki was 5.2 nM.

And the Ratio Ki [3]?
Its Ratio Ki is 4.9.

And the Ki [4]?
Its Ki is 8.26 nM.

And the Ki [5]?
Its Ki is 4.1 nM.

And the Ratio Ki [6]?
The Ratio Ki was 2.

What about the logP ([7]; read-out: logP) of the same molecule?
Its logP is 8.25.

For `CC(C)CC(C/C=C1\CC(CO)(COC(=O)C(C)(C)C)OC1=O)CC(C)C` (configuration not stated), which Ki [1] is on record?
Its Ki is 46 nM.

And the Ki [2]?
The Ki was 1.43 nM.

What about the Ratio Ki [3] of the same molecule?
Its Ratio Ki is 32.2.

And the Ki [4]?
The Ki was 8.3 nM.

And the Ki [5]?
Its Ki is 1.03 nM.

And the Ratio Ki [6]?
The Ratio Ki was 8.1.

With `CCCCCC1CC1CC1CC1CCCCCCCC(=O)OCC1(CO)C/C(=C/CC(C)C)C(=O)O1` (configuration not stated) as the molecule, how does the Ki [1] read?
Its Ki is 44 nM.

What about the Ki [2] of the same molecule?
The Ki was 30.7 nM.

What about the Ratio Ki [3] of the same molecule?
The Ratio Ki was 1.4.

What about the Ki [4] of the same molecule?
Its Ki is 15.4 nM.

And the Ki [5]?
The Ki was 9.8 nM.

And the Ratio Ki [6]?
Its Ratio Ki is 1.6.

What about the logP [7] of the same molecule?
The logP was 9.19.

What does the source list for `CCCCCC1CC1CC1CC1CCCCCCCC(=O)OCC1(CO)C/C(=C\CC(C)C)C(=O)O1` (configuration not stated)?
Ki [1]: 60 nM; Ki [2]: 19.8 nM; Ratio Ki [3]: 3; Ki [4]: 10.2 nM; Ki [5]: 5.5 nM; Ratio Ki [6]: 1.9; logP [7]: 9.19
